Measurements reported in ChEMBL document CHEMBL1126637, “Dicarboxylate diamide dimercaptide (N2S2) technetium-99m complexes: synthesis and biological evaluation as potential renal radiopharmaceuticals” (J Med Chem, 1993).

Key:
[1] = species on record: Rattus norvegicus; experiment: Biodistribution of the [99mTc] complex with OIH in rat liver at 60 min postinjection (3-4 rats used); assay type: ADME, organism-based; conditions: in vivo, 1 h
Procedure, shortened: (§1)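 Male Sprague-Dawley rats (200-300 g), ketamine/xylazine anesthesia (80 mg/kg : 8 mg/kg), bladder cannulated with PE 50 tubing. Given iv via femoral vein 0.2 mL saline holding the 99mTc complex (20 µCi) co-injected with [131I]OIH (7 µCi). Percent injected dose per organ from comparing tissue radioactivity against dilutions of the injected dose, corrected for 131I spillover into the 99mTc channel; mean ±SD, 3-4 rats.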

[2] = species on record: Rattus norvegicus; experiment: Biodistribution of the [99mTc] complex with OIH in rat lung at 60 min postinjection (3-4 rats used); assay type: ADME, organism-based; conditions: in vivo, 1 h; procedure, shortened: as §1
[3] = species on record: Rattus norvegicus; experiment: Biodistribution of the [99mTc] complex in rat kidney at 10 min postinjection (3-4 rats used); assay type: ADME, organism-based; conditions: in vivo; procedure, shortened: as §1
[4] = species on record: Rattus norvegicus; experiment: Biodistribution of the [99mTc] complex in rat liver at 60 min postinjection (3-4 rats used); assay type: ADME, organism-based; conditions: in vivo, 1 h; procedure, shortened: as §1
[5] = species on record: Rattus norvegicus; experiment: Biodistribution of the [99mTc] complex with OIH in rat blood at 60 min postinjection (3-4 rats used); assay type: ADME, organism-based; conditions: in vivo, 1 h; procedure, shortened: as §1
[6] = species on record: Rattus norvegicus; experiment: Biodistribution of the [99mTc] complex in rat intestines at 60 min postinjection (3-4 rats used); assay type: ADME, organism-based, Intestine; conditions: in vivo, 1 h; procedure, shortened: as §1
[7] = species on record: Rattus norvegicus; experiment: Biodistribution of the [99mTc] complex with OIH in rat muscle at 60 min postinjection (3-4 rats used); assay type: ADME, organism-based, Muscle tissue; conditions: in vivo, 1 h; procedure, shortened: as §1
[8] = species on record: Rattus norvegicus; experiment: Biodistribution of the [99mTc] complex in rat lung at 60 min postinjection (3-4 rats used); assay type: ADME, organism-based; conditions: in vivo, 1 h; procedure, shortened: as §1
[9] = species on record: Rattus norvegicus; experiment: Biodistribution of the [99mTc] complex in rat muscle at 60 min postinjection (3-4 rats used); assay type: ADME, organism-based, Muscle tissue; conditions: in vivo, 1 h; procedure, shortened: as §1
[10] = species on record: Rattus norvegicus; experiment: Biodistribution of the [99mTc] complex with OIH in rat heart at 60 min postinjection (3-4 rats used); assay type: ADME, organism-based; conditions: in vivo, 1 h; procedure, shortened: as §1
[11] = species on record: Rattus norvegicus; experiment: Biodistribution of the [99mTc] complex with OIH in rat intestine at 10 min postinjection (3-4 rats used); assay type: ADME, organism-based; conditions: in vivo; procedure, shortened: as §1
[12] = species on record: Rattus norvegicus; experiment: Biodistribution of the [99mTc] complex in rat blood at 60 min postinjection (3-4 rats used); assay type: ADME, organism-based; conditions: in vivo, 1 h; procedure, shortened: as §1
[13] = species on record: Rattus norvegicus; experiment: Biodistribution of the [99mTc] complex in rat lung at 10 min postinjection (3-4 rats used); assay type: ADME, organism-based; conditions: in vivo; procedure, shortened: as §1
[14] = species on record: Rattus norvegicus; experiment: Biodistribution of the [99mTc] complex in rat liver at 10 min postinjection (3-4 rats used); assay type: ADME, organism-based; conditions: in vivo; procedure, shortened: as §1
[15] = species on record: Rattus norvegicus; experiment: Biodistribution of the [99mTc] complex with OIH in rat intestine at 60 min postinjection (3-4 rats used); assay type: ADME, organism-based; conditions: in vivo, 1 h; procedure, shortened: as §1
[16] = species on record: Rattus norvegicus; experiment: Biodistribution of the [99mTc] complex in rat blood at 10 min postinjection (3-4 rats used); assay type: ADME, organism-based; conditions: in vivo; procedure, shortened: as §1
[17] = species on record: Rattus norvegicus; experiment: Biodistribution of the [99mTc] complex in rat kidney at 60 min postinjection (3-4 rats used); assay type: ADME, organism-based; conditions: in vivo, 1 h; procedure, shortened: as §1
[18] = species on record: Rattus norvegicus; experiment: Biodistribution of the [99mTc] complex with OIH in rat kideny at 10 min postinjection (3-4 rats used); assay type: ADME, organism-based; conditions: in vivo; procedure, shortened: as §1
[19] = species on record: Rattus norvegicus; experiment: Biodistribution of the [99mTc] complex with OIH in rat muscle at 10 min postinjection (3-4 rats used); assay type: ADME, organism-based, Muscle tissue; conditions: in vivo; procedure, shortened: as §1
[20] = species on record: Rattus norvegicus; experiment: Biodistribution of the [99mTc] complex with OIH in rat heart at 10 min postinjection (3-4 rats used); assay type: ADME, organism-based; conditions: in vivo; procedure, shortened: as §1
[21] = species on record: Rattus norvegicus; experiment: Biodistribution of the [99mTc] complex with OIH in rat liver at 10 min postinjection (3-4 rats used); assay type: ADME, organism-based; conditions: in vivo; procedure, shortened: as §1
[22] = species on record: Rattus norvegicus; experiment: Biodistribution of the [99mTc] complex in rat heart at 10 min postinjection (3-4 rats used); assay type: ADME, organism-based; conditions: in vivo; procedure, shortened: as §1
[23] = species on record: Rattus norvegicus; experiment: Biodistribution of the [99mTc] complex with OIH in rat spleen at 60 min postinjection (3-4 rats used); assay type: ADME, organism-based; conditions: in vivo, 1 h; procedure, shortened: as §1
[24] = species on record: Rattus norvegicus; experiment: Biodistribution of the [99mTc] complex in rat muscle at 10 min postinjection (3-4 rats used); assay type: ADME, organism-based, Muscle tissue; conditions: in vivo; procedure, shortened: as §1
[25] = species on record: Rattus norvegicus; experiment: Biodistribution of the [99mTc] complex in rat spleen at 10 min postinjection (3-4 rats used); assay type: ADME, organism-based; conditions: in vivo; procedure, shortened: as §1
[26] = species on record: Rattus norvegicus; experiment: Biodistribution of the [99mTc] complex in with OIH rat kidney at 60 min postinjection (3-4 rats used); assay type: ADME, organism-based; conditions: in vivo, 1 h; procedure, shortened: as §1
[27] = test system: Monkey; experiment: Percentage of counts in the pellet/total number of counts in both supernatant and pellet in monkey plasma (n=3); assay type: functional, Cercopithecidae
Procedure, shortened: (§2)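 Plasma from male cynomolgus monkey or male Sprague-Dawley rat blood (centrifuged 4000 rpm, 5 min). 99mTc complex in 50% ethanol/H2O (1 × 10^6 counts) incubated with 1 mL plasma at 37 °C for 30 min. Precipitation with 0.4 mL 10% trichloroacetic acid, centrifuged 4000 rpm 10 min, pellet washed twice with water. Bound = pellet counts/(pellet + supernatant + washes) counts; 3 determinations, mean ± SD.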

[28] = species on record: Rattus norvegicus; experiment: Biodistribution of the [99mTc] complex in rat intestines at 10 min postinjection (3-4 rats used); assay type: ADME, organism-based, Intestine; conditions: in vivo; procedure, shortened: as §1
[29] = species on record: Rattus norvegicus; experiment: Biodistribution of the [99mTc] complex in rat heart at 60 min postinjection (3-4 rats used); assay type: ADME, organism-based; conditions: in vivo, 1 h; procedure, shortened: as §1
[30] = species on record: Rattus norvegicus; experiment: Biodistribution of the [99mTc] complex in rat spleen at 60 min postinjection (3-4 rats used); assay type: ADME, organism-based; conditions: in vivo, 1 h; procedure, shortened: as §1
[31] = species on record: Rattus norvegicus; experiment: Biodistribution of the [99mTc] complex with OIH in rat spleen at 10 min postinjection (3-4 rats used); assay type: ADME, organism-based; conditions: in vivo; procedure, shortened: as §1
[32] = species on record: Rattus norvegicus; experiment: Biodistribution of the [99mTc] complex with OIH in rat blood at 10 min postinjection (3-4 rats used); assay type: ADME, organism-based; conditions: in vivo; procedure, shortened: as §1
[33] = species on record: Rattus norvegicus; experiment: Percentage of counts in the pellet/total number of counts in both supernatant and pellet in rat plasma (n=3); assay type: functional; procedure, shortened: as §2
[34] = species on record: Rattus norvegicus; experiment: Biodistribution of the [99mTc] complex with OIH in rat lung at 10 min postinjection (3-4 rats used); assay type: ADME, organism-based; conditions: in vivo; procedure, shortened: as §1
[35] = species on record: Rattus norvegicus; experiment: Percentage of counts in the pellet/total number of counts in both supernatant and pellet in rat plasma; assay type: functional; procedure, shortened: as §2
[36] = species on record: Rattus norvegicus; experiment: Biodistribution of the [99mTc] complex with OIH in rat spleen at 10 min postinjection (mean +/- SD, 3-4 rats used); assay type: ADME, organism-based; conditions: in vivo; procedure, shortened: as §1
[37] = species on record: Rattus norvegicus; experiment: Biodistribution of the [99mTc] complex with OIH in rat intestines at 60 min postinjection (3-4 rats used); assay type: ADME, organism-based, Intestine; conditions: in vivo, 1 h; procedure, shortened: as §1
[38] = test system: Monkey; experiment: Percentage of counts in the pellet/total number of counts in both supernatant and pellet in monkey plasma; assay type: functional, Cercopithecidae; procedure, shortened: as §2
[39] = species on record: Rattus norvegicus; experiment: Biodistribution of the [99mTc] complex with OIH in rat kidney at 60 min postinjection (3-4 rats used); assay type: ADME, organism-based; conditions: in vivo, 1 h; procedure, shortened: as §1
[40] = species on record: Rattus norvegicus; experiment: Biodistribution of the [99mTc] complex with OIH in rat intestines at 10 min postinjection (3-4 rats used); assay type: ADME, organism-based, Intestine; conditions: in vivo; procedure, shortened: as §1
[41] = species on record: Rattus norvegicus; experiment: Biodistribution of the [99mTc] complex with OIH in rat kidney at 10 min postinjection ( 3-4 rats used); assay type: ADME, organism-based; conditions: in vivo; procedure, shortened: as §1
[42] = species on record: Rattus norvegicus; experiment: Biodistribution of the [99mTc] complex with OIH in rat blood at 60 min postinjection (, 3-4 rats used); assay type: ADME, organism-based; conditions: in vivo, 1 h; procedure, shortened: as §1

COC(=O)C(CC(=O)NCCNC(=O)CC(SC(=O)c1ccccc1)C(=O)OC)SC(=O)c1ccccc1 (stereo not drawn)
Injected dose [1]: 0.5%
Injected dose [2]: < 0.1%
Injected dose [3]: 5.3%
Injected dose [4]: 3%
Injected dose [5]: 0.5%
Injected dose [6]: 1.7%
Injected dose [7]: 1.6%
Injected dose [8]: 0.7%
Injected dose [9]: 20.4%
Injected dose [10]: < 0.1%
Injected dose [11]: 1.6%
Injected dose [12]: 15.2%
Injected dose [13]: 1.1%
Injected dose [14]: 5%
Injected dose [15]: 1.6%
Injected dose [16]: 26.2%
Injected dose [17]: 1.9%
Injected dose [18]: 9.9%
Injected dose [19]: 7.9%
Injected dose [20]: 0.1%
Injected dose [21]: 3.3%
Injected dose [22]: 0.4%
Injected dose [23]: < 0.1%
Injected dose [24]: 22.8%
Injected dose [25]: 0.2%
Injected dose [26]: 0.5%
Activity [27]: 26.5%
Injected dose [28]: 1.4%
Injected dose [29]: 0.3%
Injected dose [30]: 0.1%
Injected dose [31]: < 0.1%
Injected dose [32]: 4.4%
Activity [33]: 22%
Injected dose [34]: 0.2%

COC(=O)CC(SC(=O)c1ccccc1)C(=O)NCCNC(=O)C(CC(=O)OC)SC(=O)c1ccccc1 (stereo not drawn)
Injected dose [1]: 0.3%
Injected dose [2]: < 0.1%
Injected dose [3]: 4.3%
Injected dose [4]: 3.1%
Injected dose [6]: 1.3%
Injected dose [7]: 1.6%
Activity [35]: 31.1%
Injected dose [8]: 0.7%
Injected dose [9]: 21.1%
Injected dose [10]: < 0.1%
Injected dose [36]: 0.1%
Injected dose [12]: 16.4%
Injected dose [13]: 1.2%
Injected dose [14]: 5%
Injected dose [16]: 26.7%
Injected dose [17]: 2.1%
Injected dose [37]: 0.8%
Injected dose [19]: 9.9%
Injected dose [20]: < 0.1%
Injected dose [21]: 2.5%
Injected dose [22]: 0.4%
Injected dose [23]: < 0.1%
Injected dose [24]: 26.9%
Injected dose [25]: 0.3%
Activity [38]: 26.2%
Injected dose [28]: 1.7%
Injected dose [39]: 0.6%
Injected dose [29]: 0.2%
Injected dose [30]: 0.1%
Injected dose [40]: 1.4%
Injected dose [41]: 6.9%
Injected dose [42]: 0.6%
Injected dose [32]: 5.3%
Injected dose [34]: 0.3%
